Source: ChEMBL document CHEMBL1144664, “Design, synthesis, and SAR of new pyrrole-oxindole progesterone receptor modulators leading to 5-(7-fluoro-3,3-dimethyl-2-oxo-2,3-dihydro-1H-indol-5-yl)-1-methyl-1H-pyrrole-2-carbonitrile (WAY-255348)” (J Med Chem, 2008)
Active and inactive are the calls of the source. The calls are words filed in the database; no cut-off is given here.

How the values were obtained:
[1] = target: T1, Estrogen receptor (Homo sapiens) (UniProt P03372); test: Antagonist activity at human ER ligand binding domain expressed in african green monkey COS7 cells in presence of 17-beta-estradiol by Gal4 hybrid assay; format: cell-based; settings: COS-7
T1 sequence (whole entry): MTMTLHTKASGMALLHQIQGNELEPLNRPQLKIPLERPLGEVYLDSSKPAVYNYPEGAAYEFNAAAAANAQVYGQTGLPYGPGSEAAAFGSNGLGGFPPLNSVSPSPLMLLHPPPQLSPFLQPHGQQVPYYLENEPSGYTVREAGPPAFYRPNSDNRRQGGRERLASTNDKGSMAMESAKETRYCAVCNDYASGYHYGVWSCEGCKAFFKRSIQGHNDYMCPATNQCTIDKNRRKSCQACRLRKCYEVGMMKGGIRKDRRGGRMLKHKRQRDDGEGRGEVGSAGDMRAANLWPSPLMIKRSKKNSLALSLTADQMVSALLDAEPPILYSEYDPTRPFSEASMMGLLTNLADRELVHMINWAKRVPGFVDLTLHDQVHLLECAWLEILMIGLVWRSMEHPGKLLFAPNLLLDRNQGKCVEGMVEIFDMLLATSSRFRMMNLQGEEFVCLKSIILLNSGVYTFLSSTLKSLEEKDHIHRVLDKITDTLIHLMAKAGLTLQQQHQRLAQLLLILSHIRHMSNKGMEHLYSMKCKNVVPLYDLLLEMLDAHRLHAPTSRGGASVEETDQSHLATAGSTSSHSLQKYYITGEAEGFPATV
How it was run: (§1)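 Gal4-steroid receptor LBD fusion plasmid plus GAL4_UAS (5 copies, E1b TATA)-luciferase reporter, 50 ng/well each, transfected 16 h into COS-7 cells grown in phenol red-free DMEM with 10% charcoal/dextran-treated FBS. Compound treatment 20 h, then luciferase read-out. Antagonist mode uses 3 nM aldosterone (hMR) or 5 nM 17β-estradiol (hER). Values are the average of at least duplicate determinations.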

[2] = system: Rhesus monkey; test: Effect on ovulation rate of rhesus monkey; format: functional, organism-based; settings: Macaca mulatta
How it was run: (§2)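 Adult female rhesus macaques (n=3) with regular cycles dosed 10 mg/(kg·day) po in 2% Tween 80/0.5% methylcellulose with cherry flavoring for 28 days from cycle day 2. Serum estradiol and progesterone measured every 3 days. Necropsy on day 28. Uterine weights are of half the uterus; KI-67 and mitotic indices counted per 1000 cells. Values given as mean ± SE.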

[3] = Volume of distribution at steady state in Sprague-Dawley rat at 1 mg/kg, iv; format: ADME, organism-based; design: dose 1 mg/kg, route intravenous; settings: in vivo, read-out: Vdss
How it was run: (§3)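 Female Sprague–Dawley rats dosed as 1-in-4 cassette or discrete studies. iv in DMSO/PEG200 20:80; po in aqueous 2% Tween 80/0.5% methyl cellulose. Parameters reported: C0, Cmax, t1/2, plasma clearance, Vss, AUC0-inf and %F.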

[4] = AUC (0 to infinity) in Sprague-Dawley rat at 5 mg/kg, po; format: ADME, organism-based; design: time infinity, dose 5 mg/kg, route oral; settings: plasma
[5] = target: T1, Estrogen receptor (Homo sapiens); test: Agonist activity at human ER ligand binding domain expressed in african green monkey COS7 cells by Gal4 hybrid assay; format: cell-based; settings: COS-7; how it was run: as §1
[6] = system: Rhesus monkey; test: Effect on endometrium weight of rhesus monkey; format: functional, Macaca mulatta; how it was run: as §2
[7] = system: Rhesus monkey; test: Effect on basalis KI67 assessed as number of KI67 labeled cells of rhesus monkey; format: functional, Macaca mulatta; how it was run: as §2
[8] = AUC (0 to infinity) in Sprague-Dawley rat at 1 mg/kg, iv; format: ADME, organism-based; design: time infinity, dose 1 mg/kg, route intravenous; settings: plasma
[9] = Half life in Sprague-Dawley rat at 0.5 mg/kg, iv; format: ADME, organism-based; design: dose 0.5 mg/kg, route intravenous; settings: in vivo; how it was run: as §3
[10] = system: Rhesus monkey; test: Effect on cell proliferation in rhesus monkey assessed basalis mitotic index; format: functional, Macaca mulatta; how it was run: as §2
[11] = target: T2, Mineralocorticoid receptor (Homo sapiens) (UniProt P08235); test: Agonist activity at human MR ligand binding domain receptor expressed in african green monkey COS7 cells by Gal4 hybrid assay; format: cell-based; settings: COS-7; how it was run: as §1
T2 sequence (whole entry): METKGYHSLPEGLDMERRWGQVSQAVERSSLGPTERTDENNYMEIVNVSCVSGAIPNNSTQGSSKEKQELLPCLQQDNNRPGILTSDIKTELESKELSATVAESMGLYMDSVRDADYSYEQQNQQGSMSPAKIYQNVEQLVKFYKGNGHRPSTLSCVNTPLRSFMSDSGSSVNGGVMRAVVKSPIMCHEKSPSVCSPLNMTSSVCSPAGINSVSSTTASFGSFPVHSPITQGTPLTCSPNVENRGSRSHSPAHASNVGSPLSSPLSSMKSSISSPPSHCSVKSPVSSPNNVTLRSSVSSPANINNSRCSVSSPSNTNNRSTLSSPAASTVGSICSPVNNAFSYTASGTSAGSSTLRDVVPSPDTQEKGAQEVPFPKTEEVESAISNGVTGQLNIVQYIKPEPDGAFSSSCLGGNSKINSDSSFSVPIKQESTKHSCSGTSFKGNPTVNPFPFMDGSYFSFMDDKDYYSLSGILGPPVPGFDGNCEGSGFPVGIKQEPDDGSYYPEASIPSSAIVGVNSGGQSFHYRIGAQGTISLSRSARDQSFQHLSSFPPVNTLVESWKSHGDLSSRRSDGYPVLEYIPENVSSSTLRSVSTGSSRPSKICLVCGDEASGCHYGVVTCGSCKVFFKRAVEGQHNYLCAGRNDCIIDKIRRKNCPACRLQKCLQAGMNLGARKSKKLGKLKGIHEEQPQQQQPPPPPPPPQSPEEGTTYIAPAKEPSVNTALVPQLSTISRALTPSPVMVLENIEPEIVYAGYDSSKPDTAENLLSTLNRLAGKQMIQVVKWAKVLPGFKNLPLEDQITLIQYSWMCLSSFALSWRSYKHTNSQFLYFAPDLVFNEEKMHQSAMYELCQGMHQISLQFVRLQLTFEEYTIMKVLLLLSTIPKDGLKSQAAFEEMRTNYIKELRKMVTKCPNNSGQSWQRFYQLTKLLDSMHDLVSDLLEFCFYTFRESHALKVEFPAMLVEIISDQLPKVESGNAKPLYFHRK

[12] = system: Cynomolgus monkey; test: Inhibition of ovulation in cynomolgus monkey assessed as luteal phase progesterone surge at 3 mg/kg; format: functional; settings: Macaca fascicularis
How it was run: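 Normally cycling cynomolgus monkeys dosed orally, daily at 1, 3 or 10 mg/kg (n=4–6) or vehicle (n=2), in 2% Tween 80/0.5% methylcellulose for 30 days from cycle day 2. Serum sampled three times weekly; progesterone measured by radioimmunoassay to detect a luteal-phase rise as the sign of ovulation.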

[13] = Drug level in Sprague-Dawley rat at 0.5 mg/kg, iv; format: ADME, organism-based; design: dose 0.5 mg/kg, route intravenous; settings: in vivo; how it was run: as §3

## Cn1c(C#N)ccc1-c1cc(F)c2c(c1)C(C)(C)C(=O)N2
[1]
  Activity: inactive
[2]
  Activity: inactive
[3]
  Vd: 2.4 L/kg
[4]
  AUC(0-inf): 7150 ng·h/mL
[5]
  Activity: inactive
[6]
  Activity: 60 mg
[7]
  Activity: 0
[8]
  AUC(0-inf): 4650 ng·h/mL
[9]
  half-life: 9.5 h
[10]
  Activity: 0
[11]
  Activity: inactive
[12]
  ED50: 1.6 mg/kg
[13]
  C0: 385 ng/mL
